Measured values from ChEMBL document CHEMBL3872230, “Inhibition of the enzymes in the leukotriene and prostaglandin pathways in inflammation by 3-aryl isocoumarins” (Eur J Med Chem, 2016).
The source made the active and inactive calls. No cut-off for these calls is given here.

T1: Polyunsaturated fatty acid 5-lipoxygenase (Homo sapiens) (UniProt P09917)
T1 sequence (whole entry): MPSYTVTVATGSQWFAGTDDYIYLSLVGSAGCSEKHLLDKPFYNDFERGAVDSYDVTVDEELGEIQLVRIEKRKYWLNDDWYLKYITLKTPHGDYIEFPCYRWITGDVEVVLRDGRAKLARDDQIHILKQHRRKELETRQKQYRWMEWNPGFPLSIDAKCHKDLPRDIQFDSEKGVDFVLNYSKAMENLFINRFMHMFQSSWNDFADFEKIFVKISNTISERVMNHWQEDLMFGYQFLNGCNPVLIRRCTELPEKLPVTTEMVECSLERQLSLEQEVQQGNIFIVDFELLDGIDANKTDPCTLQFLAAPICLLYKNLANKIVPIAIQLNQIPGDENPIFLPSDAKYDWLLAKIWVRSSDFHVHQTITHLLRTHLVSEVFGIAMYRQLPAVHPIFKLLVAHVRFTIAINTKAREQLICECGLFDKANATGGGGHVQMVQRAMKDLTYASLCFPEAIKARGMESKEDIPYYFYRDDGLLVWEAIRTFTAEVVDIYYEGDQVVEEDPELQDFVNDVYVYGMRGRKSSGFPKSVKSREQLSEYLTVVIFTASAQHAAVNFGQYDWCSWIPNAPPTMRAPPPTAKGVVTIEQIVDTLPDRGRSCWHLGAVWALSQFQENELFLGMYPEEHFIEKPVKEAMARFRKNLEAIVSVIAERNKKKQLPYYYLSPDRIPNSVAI

T2: Polyunsaturated fatty acid 5-lipoxygenase (Homo sapiens, UniProt P09917)
T2 sequence (P09917 whole entry): T1 sequence (whole entry)

T3: Prostaglandin E synthase (Homo sapiens) (UniProt O14684)
T3 sequence (whole entry): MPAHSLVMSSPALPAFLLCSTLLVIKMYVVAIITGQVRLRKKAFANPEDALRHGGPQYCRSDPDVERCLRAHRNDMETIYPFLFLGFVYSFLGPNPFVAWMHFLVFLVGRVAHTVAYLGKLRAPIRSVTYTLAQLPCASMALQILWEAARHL

T4: Prostaglandin E synthase (Homo sapiens, UniProt O14684)
T4 sequence (O14684 whole entry): T3 sequence (whole entry)

B1: Polyunsaturated fatty acid 5-lipoxygenase (Homo sapiens), P09917 (protein)
chain: T1 sequence (whole entry)

Key:
[1] = target: T1, Polyunsaturated fatty acid 5-lipoxygenase (Homo sapiens); experiment: Inhibition of human recombinant 5-LOX expressed in Escherichia coli BL21 assessed as decrease in 5-HPETE production at 50 uM preincubated with enzyme followed by arachidonic acid substrate addition by UV-vis spectrophotometry
[2] = target: T1, Polyunsaturated fatty acid 5-lipoxygenase (Homo sapiens); conditions: 10 uM
[3] = target: T2, Polyunsaturated fatty acid 5-lipoxygenase; experiment: Inhibition of human recombinant 5-LOX expressed in Escherichia coli BL21 assessed as decrease in 5-HPETE production preincubated with enzyme followed by arachidonic acid substrate addition by UV-vis spectrophotometry
[4] = target: T3, Prostaglandin E synthase (Homo sapiens); experiment: Inhibition of mPGES1 in human HeLa cells assessed as reduction in TNF-alpha induced PGE2 production at 50 uM preincubated for 2 hrs followed by TNF-alpha addition for 24 hrs by ELISA; assay type: cell-based
How it was run: (§1)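 Read-out was PGE2 released into the HeLa culture supernatant, measured with an ELISA kit.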

[5] = Antioxidant activity assessed as DPPH radical scavenging activity at 50 uM after 30 mins; assay type: functional
[6] = Cytotoxicity against human HeLa cells assessed as cell proliferation at 50 uM after 24 hrs by MTT assay; assay type: toxicity, cell-based; conditions: read-out: Activity
HeLa [7] = experiment: Increase in NFkappaB mRNA expression in human HeLa cells at 50 uM by RT-PCR method relative to control; assay type: functional
How it was run: (§2)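 Real-time PCR on treated HeLa cells. mRNA levels were normalized to untreated cells and to β-actin, and significance was assessed by 2-way ANOVA.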

[8] = target: T5, Prostaglandin E synthase/G/H synthase 2 (Homo sapiens) (UniProt P35354+O14684); experiment: Inhibition of COX-2/mPGES1 in human HeLa cells assessed as reduction in TNF-alpha induced PGE2 production at 50 uM after 15 mins followed by ELISA; assay type: cell-based
How it was run: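 TNF-treated HeLa cells were exposed to compound for 15 min without added arachidonic acid. PGE2 released into the culture supernatant was measured by ELISA.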

HeLa [9] = experiment: Increase in IFN-gamma mRNA expression in human HeLa cells at 50 uM by RT-PCR method relative to control; assay type: functional; how it was run: as §2
HeLa [10] = experiment: Increase in TGF-beta3 mRNA expression in human HeLa cells at 50 uM by RT-PCR method relative to control; assay type: functional; how it was run: as §2
HeLa [11] = experiment: Inhibition of mPGES1 mRNA expression in human HeLa cells at 50 uM by RT-PCR method; assay type: functional, cell-based; how it was run: as §2
HeLa [12] = experiment: Inhibition of COX-2 mRNA expression in human HeLa cells at 50 uM by RT-PCR method; assay type: functional, cell-based; how it was run: as §2
HeLa [13] = experiment: Increase in IL-6 mRNA expression in human HeLa cells at 50 uM by RT-PCR method relative to control; assay type: functional; how it was run: as §2
[14] = target: T5, Prostaglandin E synthase/G/H synthase 2 (Homo sapiens); experiment: Inhibition of COX-2/mPGES1 in human HeLa cells assessed as reduction in TNF-alpha induced PGE2 production at 50 uM preincubated for 15 mins followed by arachidonic acid addition for 15 mins by ELISA; assay type: cell-based
How it was run: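 HeLa cells primed with TNF at 50 ng/ml to induce mPGES1, then exposed to compound for 15 min, then challenged with exogenous arachidonic acid for a further 15 min. PGE2 released into the culture supernatant was quantified by ELISA.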

Prostaglandin E synthase = target: T4, Prostaglandin E synthase; experiment: Inhibition of mPGES1 in human HeLa cells assessed as reduction in TNF-alpha induced PGE2 production preincubated for 2 hrs followed by TNF-alpha addition for 24 hrs by ELISA; assay type: cell-based; how it was run: as §1
[15] = substrate: COc1cc(-c2cc3cccc(O)c3c(=O)o2)cc(OC)c1OC; conditions: Homo sapiens; 10 uM
[16] = substrate: O=c1oc(-c2ccc(O)c(O)c2)cc2ccccc12; conditions: Homo sapiens; 50 uM
[17] = substrate: COc1cc(-c2cc3cccc(O)c3c(=O)o2)cc(OC)c1OC; conditions: Homo sapiens; 30 uM
[18] = substrate: COc1cc(-c2cc3cccc(O)c3c(=O)o2)cc(OC)c1OC; conditions: Homo sapiens; 30 uM; remark: listed apart in the source
[19] = substrate: O=c1oc(-c2ccc(O)c(O)c2)cc2ccccc12; conditions: Homo sapiens; 10 uM
[20] = substrate: COc1cc(-c2cc3cccc(O)c3c(=O)o2)cc(OC)c1OC; conditions: Homo sapiens; 10 uM; remark: listed apart in the source
[21] = substrate: O=c1oc(-c2ccc(O)c(O)c2)cc2ccccc12; conditions: Homo sapiens; 50 uM; remark: listed apart in the source
[22] = substrate: O=c1oc(-c2ccc(O)c(O)c2)cc2ccccc12; conditions: Homo sapiens; 10 uM; remark: listed apart in the source

T5 sequence (P35354 whole entry, looked up, one chain of several): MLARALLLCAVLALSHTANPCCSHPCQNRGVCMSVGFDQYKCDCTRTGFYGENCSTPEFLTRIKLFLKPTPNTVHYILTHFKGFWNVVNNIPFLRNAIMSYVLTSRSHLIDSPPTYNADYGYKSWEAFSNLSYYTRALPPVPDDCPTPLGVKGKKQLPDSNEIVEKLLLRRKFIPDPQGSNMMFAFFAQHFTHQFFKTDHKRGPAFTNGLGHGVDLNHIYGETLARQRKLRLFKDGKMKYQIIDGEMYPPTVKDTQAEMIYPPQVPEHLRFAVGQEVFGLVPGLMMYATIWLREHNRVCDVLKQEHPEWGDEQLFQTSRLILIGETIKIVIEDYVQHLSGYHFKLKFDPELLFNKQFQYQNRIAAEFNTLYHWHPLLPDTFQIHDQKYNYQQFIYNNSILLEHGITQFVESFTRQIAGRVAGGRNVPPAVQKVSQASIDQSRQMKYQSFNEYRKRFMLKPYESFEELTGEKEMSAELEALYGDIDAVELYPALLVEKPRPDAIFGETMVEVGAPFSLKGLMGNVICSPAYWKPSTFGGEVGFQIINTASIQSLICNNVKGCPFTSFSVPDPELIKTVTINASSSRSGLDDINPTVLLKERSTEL

Row | Molecule | inhibition [1] [%] | inhibition [4] [%] | Activity [5] [%] | viability at 24 h, 50 µM [6] [%] | further results
1 | COc1cc(-c2cc3cccc(O)c3c(=O)o2)cc(OC)c1OC | 80 to 80.3 | 68 | 12 to 12.4 | 80.2 | inhibition [2]: Active; IC50 [3]: 12.4 µM
2 | COc1cc(-c2cc3cccc(O)c3c(=O)o2)ccc1O | 35.6 | 75 | 36.2 | 79.8 | 
3 | O=c1oc(-c2ccc(O)c(O)c2)cc2cccc(O)c12 [THUNBERGINOL A] | 40.9 | 74 | 49 | 68.7 | fold change (FC) (HeLa [7]): 1; inhibition [8]: 75%; fold change (FC) (HeLa [9]): 9.6; fold change (FC) (HeLa [10]): 1; inhibition (HeLa [11]): Active; inhibition (HeLa [12]): Active; fold change (FC) (HeLa [13]): 1; inhibition [14]: 17%
4 | COc1ccc(-c2cc3ccccc3c(=O)o2)cc1O | 65.9 | 18 | 20 | 70.5 | IC50 (Prostaglandin E synthase): 9.7 µM
5 | O=c1oc(-c2ccc(O)cc2)cc2ccccc12 | 34.1 | 65 | 17 | 81.4 | 
6 | O=c1oc(-c2ccc(O)cc2)cc2cccc(O)c12 | 36.4 | 74 | 12.6 | 70.6 | IC50 (Prostaglandin E synthase): 7.1 µM
7 | COc1cc(-c2cc3ccccc3c(=O)o2)ccc1O | 78.8 | 73 | 47.8 | 65 | IC50 [3]: 22.8 µM
8 | O=c1oc(-c2ccccc2)cc2ccccc12 | 50 | 75 | 14 | 76.7 | IC50 (Prostaglandin E synthase): 9.5 µM
9 | O=c1oc(-c2ccc(O)c(O)c2)cc2ccccc12 | 84.1 | 78 | 53 to 53.2 | 78.7 | fold change (FC) (HeLa [7]): 1; inhibition [8]: 76%; fold change (FC) (HeLa [9]): 5.6; fold change (FC) (HeLa [10]): 1; inhibition (HeLa [11]): Active; inhibition (HeLa [12]): Active; fold change (FC) (HeLa [13]): 1; inhibition [14]: 44%; IC50 [3]: 4.6 µM
10 | COc1ccc(-c2cc3cccc(O)c3c(=O)o2)cc1O | 59.1 | 44 | 17.8 | 77.4 | IC50 (Prostaglandin E synthase): 11.3 µM
11 | COc1cc(-c2cc3ccccc3c(=O)o2)cc(OC)c1OC | 72 | 73 | 15.8 | 75.7 | IC50 (Prostaglandin E synthase): 9.3 µM; IC50 [3]: 20.9 µM
12 | COc1cc(O)c2c(=O)oc(-c3ccccc3)cc2c1 | 49.2 | 54 | 16.6 | 78.1 | 
13 | O=C1O[C@H]([C@@H](O)CO)C(O)=C1O |  |  | 82.2 |  | 
14 | O=c1oc(-c2ccccc2)cc2cccc(O)c12 | 55.3 | 60 | 13.4 | 75.6 | 
15 | CC(c1cc2ccccc2s1)N(O)C(N)=O (centres undefined) [ZILEUTON] |  | 50 | 33.6 | 78 | 
16 | COc1cc(O)c2c(=O)oc(-c3cc(OC)c(OC)c(OC)c3)cc2c1 | 36.2 | 14 | 15.4 | 60.5 | 
17 | B1 |  |  |  |  | Km [15]: 1.2 µM; Km [16]: 1.17 µM; Vmax [17]: 0.93 nmol/min; Km [18]: 1.45 µM; Km [19]: 1.38 µM; Vmax [20]: 0.83 nmol/min; Vmax [21]: 0.64 nmol/min; Vmax [22]: 0.93 nmol/min
